Experimental data from ChEMBL document CHEMBL3407490, “Synthesis of functionalized 3-, 5-, 6- and 8-aminoquinolines via intermediate (3-pyrrolin-1-yl)- and (2-oxopyrrolidin-1-yl)quinolines and evaluation of their antiplasmodial and antifungal activity” (Eur J Med Chem, 2015).
In brackets after ≈: the same amount, converted by molar mass. Activity calls are given as the source filed them. No cut-off for these calls is given here.

Key:
Plasmodium falciparum [1] = assay: Antiplasmodial activity against chloroquine-sensitive asexual erythrocytic stage of Plasmodium falciparum NF54 assessed as […] lactate dehydrogenase assay; assay type: functional, organism-based
Summary of the method: (§1)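 Asexual erythrocytic P. falciparum kept in continuous culture (modified Trager–Jensen). Growth measured by parasite lactate dehydrogenase assay (modified Makler). Full dose-response: 10 twofold dilutions in complete medium from 10 μg/mL down to 0.02 μg/mL. Tested in triplicate on one occasion. Chloroquine and artesunate as references.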

Aspergillus flavus [2] = assay: Antifungal activity against Aspergillus flavus IHEM 5785 at 600 ug/dish after 1 day by disk diffusion method; assay type: functional, organism-based; conditions: 600 ug/dis
Summary of the method: (§2)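 Disk diffusion: strains subcultured on Sabouraud dextrose agar; inoculum of colonies (yeast) or mycelium plus spores (A. flavus) in sterile saline adjusted to 0.5 McFarland, swabbed onto Mueller-Hinton + GMB agar ([…], 0.5 μg/mL methylene blue). DMSO-dissolved compound applied to 6 mm paper disks and freeze-dried; 600 μg/dish in triplicate. Incubated at 37 °C for 1 day (C. albicans, A. flavus) or 20 °C for 4 days (R. bogoriensis). Nystatin disks as positive control, DMSO disks as negative control.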

[3] = Antifungal activity against Rhodotorula bogoriensis MUCL 11796 at 600 ug/dish after 4 days by disk diffusion method; assay type: functional; conditions: 600 ug/dis; summary of the method: as §2
Aspergillus flavus [4] = assay: Antifungal activity against Aspergillus flavus IHEM 5785 by microdilution method; assay type: functional
Summary of the method: (§3)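 Broth microdilution: log2 dilution series made from stocks in 10% DMSO, diluted 1:5 in RPMI 1640 with glutamine and without bicarbonate. Equal volume of working inoculum added: 1 × 10^3 CFU/mL at 37 °C (C. albicans, A. flavus) or 1 × 10^5 CFU/mL at 20 °C (R. bogoriensis). Absorbance read at 530 nm. MIC taken as the concentration giving 50% growth inhibition versus 1% DMSO medium control. Amphotericin B as positive control.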

Candida albicans [5] = assay: Antifungal activity against Candida albicans IHEM 374 by microdilution method; assay type: functional; summary of the method: as §3
Candida albicans [6] = assay: Antifungal activity against Candida albicans IHEM 374 at 600 ug/dish after 1 day by disk diffusion method; assay type: functional, organism-based; conditions: 600 ug/dis; summary of the method: as §2
[7] = Antifungal activity against Rhodotorula bogoriensis MUCL 11796 by microdilution method; assay type: functional; summary of the method: as §3
Plasmodium falciparum [8] = assay: Antiplasmodial activity against chloroquine-resistant asexual erythrocytic stage of Plasmodium falciparum Dd2 assessed as […] lactate dehydrogenase assay; assay type: functional, organism-based; summary of the method: as §1
Plasmodium falciparum [9] = assay: Resistance index, ratio of IC50 for chloroquine-resistant asexual erythrocytic stage of Plasmodium falciparum Dd2 to IC50 for chloroquine-sensitive asexual erythrocytic stage of Plasmodium falciparum NF54; assay type: functional
Summary of the method: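 Resistance index calculated as IC50 against Dd2 divided by IC50 against NF54, both from the pLDH assay.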

CHO = assay: Cytotoxicity against CHO cells assessed as cell growth and survival after 48 hrs by MTT assay; assay type: cell-based; conditions: Cricetulus griseus
Summary of the method: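 CHO mammalian cells; growth and survival read by MTT assay. Samples diluted in complete medium using the same scheme as the emetine reference (tenfold serial dilutions, 6 concentrations). Emetine was the reference drug. IC50 obtained by non-linear dose-response curve fitting.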

[10] = Selectivity index, ratio of IC50 for CHO cells to IC50 for chloroquine-sensitive asexual erythrocytic stage of Plasmodium falciparum NF54; assay type: toxicity, cell-based; conditions: hamster; read-out: Ratio IC50
Summary of the method: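 Selectivity index calculated as IC50 in CHO cells (MTT) divided by IC50 against NF54 (pLDH).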

## CC1CCCN1c1cnc2ccccc2c1 (stereo not drawn)
Plasmodium falciparum [1]
  IC50: 31.1 µM

## CC(O)CCCNc1cccc2ncccc12 (stereo not drawn)
Plasmodium falciparum [1]
  IC50: 32.6 µM

## OCCCCNc1cccc2cccnc12
Plasmodium falciparum [1]
  IC50: > 45 µM
Aspergillus flavus [2]
  Activity: Active
[3]
  Activity: Active
Aspergillus flavus [4]
  MIC: 100 µM (≈ 21.6 µg/mL)
Candida albicans [5]
  MIC: 1200 µM (≈ 260 µg/mL)
Candida albicans [6]
  Activity: Active
[7]
  MIC: 40 µM (≈ 8.65 µg/mL)

## CC1CCCN1c1cccc2ncccc12 (stereo not drawn)
Plasmodium falciparum [1]
  IC50: > 45 µM

## CC(O)CCCNc1ccc2ncccc2c1 (stereo not drawn)
Plasmodium falciparum [1]
  IC50: > 40 µM
Aspergillus flavus [2]
  Activity: Active
[3]
  Activity: Active
Aspergillus flavus [4]
  MIC: 300 µM (≈ 69.1 µg/mL)
Candida albicans [5]
  MIC: 1100 µM (≈ 253 µg/mL)
Candida albicans [6]
  Activity: Active
[7]
  MIC: 1100 µM (≈ 253 µg/mL)

## Cc1nc2ccccc2cc1NCCCC(C)(C)O
Plasmodium falciparum [1]
  IC50: > 35 µM

## CC1CCCN1c1ccc2ncccc2c1 (stereo not drawn)
Plasmodium falciparum [1]
  IC50: 41.9 µM

## O=C1CCCN1c1cccc2cccnc12
Plasmodium falciparum [1]
  IC50: > 45 µM

## Cc1nc2ccccc2cc1NCCCC(C)O (stereo not drawn)
Plasmodium falciparum [1]
  IC50: > 40 µM

## c1ccc2ncc(N3CCCC3)cc2c1
Plasmodium falciparum [1]
  IC50: > 50 µM

## CC(C)(O)CCCNc1ccc2ncccc2c1
Plasmodium falciparum [1]
  IC50: > 40 µM

## C1=CCN(c2cnc3ccccc3c2)C1
Plasmodium falciparum [1]
  IC50: > 50 µM

## C1=CCN(c2ccc3ncccc3c2)C1
Plasmodium falciparum [1]
  IC50: > 50 µM

## OCCCCNc1cccc2ncccc12
Plasmodium falciparum [8]
  IC50: 49 µM
Plasmodium falciparum [1]
  IC50: 19.9 µM
Plasmodium falciparum [9]
  Ratio IC50: 2.5
CHO
  IC50: > 100 µM
[10]
  selectivity ratio: 23

## CC[C@H]1CN2CCc3cc(OC)c(OC)cc3[C@@H]2C[C@@H]1C[C@H]1NCCc2cc(OC)c(OC)cc21 [EMETINE]
CHO
  IC50: 0.125 µM

## c1cnc2ccc(N3CCCC3)cc2c1
Plasmodium falciparum [1]
  IC50: > 50 µM

## C1=CCN(c2cccc3ncccc23)C1
Plasmodium falciparum [1]
  IC50: > 50 µM

## O=C1CCCN1c1cnc2ccccc2c1
Plasmodium falciparum [1]
  IC50: > 45 µM

## Brc1c(Br)c(Br)n(-c2ccc3ncccc3c2Br)c1Br
Plasmodium falciparum [1]
  IC50: > 15 µM

## C1=CCN(c2cccc3cccnc23)C1
Plasmodium falciparum [1]
  IC50: > 50 µM

## O=C1CCCN1c1cccc2ncccc12
Plasmodium falciparum [1]
  IC50: > 45 µM

## O=C1CCCN1c1ccc2ncccc2c1
Plasmodium falciparum [1]
  IC50: > 45 µM

## C[C@@H]1[C@H](O)[C@@H](C)/C=C/C=C/C=C/C=C/C=C/C=C/C=C/[C@H](O[C@@H]2O[C@H](C)[C@@H](O)[C@H](N)[C@@H]2O)C[C@@H]2O[C@](O)(C[C@@H](O)C[C@@H](O)[C@H](O)CC[C@@H](O)C[C@@H](O)CC(=O)O[C@H]1C)C[C@H](O)[C@H]2C(=O)O [AMPHOTERICIN B]
Aspergillus flavus [4]
  MIC: 30 µM (≈ 27.7 µg/mL)
Candida albicans [5]
  MIC: < 0.2 µM
[7]
  MIC: < 0.2 µM

## Cc1nc2ccccc2cc1N1CCCC1C (stereo not drawn)
Plasmodium falciparum [8]
  IC50: 38 µM
Plasmodium falciparum [1]
  IC50: 13.3 µM
Plasmodium falciparum [9]
  Ratio IC50: 2.9
CHO
  IC50: 294 µM
[10]
  selectivity ratio: 22

## c1cc(N2CCCC2)c2cccnc2c1
Plasmodium falciparum [1]
  IC50: > 50 µM

## CC(C)(O)CCCNc1cccc2ncccc12
Plasmodium falciparum [1]
  IC50: 28.2 µM
Aspergillus flavus [2]
  Activity: Active
[3]
  Activity: Active
Aspergillus flavus [4]
  MIC: 300 µM (≈ 73.3 µg/mL)
Candida albicans [5]
  MIC: 2000 µM (≈ 489 µg/mL)
Candida albicans [6]
  Activity: Active
[7]
  MIC: 20 µM (≈ 4.89 µg/mL)

## C[C@H]1[C@H](OC(=O)CCC(=O)O)O[C@@H]2O[C@@]3(C)CC[C@H]4[C@H](C)CC[C@@H]1[C@@]24OO3 [ARTESUNATE]
Plasmodium falciparum [8]
  IC50: 0.011 µM
Plasmodium falciparum [9]
  Ratio IC50: 2.2

## OCCCCNc1cnc2ccccc2c1
Plasmodium falciparum [1]
  IC50: > 45 µM

## CC(O)CCCNc1cnc2ccccc2c1 (stereo not drawn)
Plasmodium falciparum [1]
  IC50: > 40 µM
Aspergillus flavus [2]
  Activity: Active
[3]
  Activity: Active
Aspergillus flavus [4]
  MIC: 100 µM (≈ 23 µg/mL)
Candida albicans [5]
  MIC: 1100 µM (≈ 253 µg/mL)
Candida albicans [6]
  Activity: Active
[7]
  MIC: 300 µM (≈ 69.1 µg/mL)

## OCCCCNc1ccc2ncccc2c1
Plasmodium falciparum [1]
  IC50: > 45 µM
Aspergillus flavus [2]
  Activity: Active
[3]
  Activity: Active
Aspergillus flavus [4]
  MIC: 10 µM (≈ 2.16 µg/mL)
Candida albicans [5]
  MIC: 1200 µM (≈ 260 µg/mL)
Candida albicans [6]
  Activity: Active
[7]
  MIC: 1200 µM (≈ 260 µg/mL)

## CC(C)(O)CCCNc1cccc2cccnc12
Plasmodium falciparum [1]
  IC50: > 40 µM
Aspergillus flavus [2]
  Activity: Active
[3]
  Activity: Active
Aspergillus flavus [4]
  MIC: 60 µM (≈ 14.7 µg/mL)
Candida albicans [5]
  MIC: 1000 µM (≈ 244 µg/mL)
Candida albicans [6]
  Activity: Active
[7]
  MIC: 30 µM (≈ 7.33 µg/mL)
